# Screening data from PubChem.
# PABP polyA inh: PABP-poly(A) binding inhibition; P11940; PABP-poly(A) RNA binding, fluorescence polarization; calls only at 35 µM; 290,000 tested, 1% active; AID 2014;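 further: calls also rest on retests at 20 µM and on dose response follow-up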
# Target sequence (P11940 whole entry, looked up): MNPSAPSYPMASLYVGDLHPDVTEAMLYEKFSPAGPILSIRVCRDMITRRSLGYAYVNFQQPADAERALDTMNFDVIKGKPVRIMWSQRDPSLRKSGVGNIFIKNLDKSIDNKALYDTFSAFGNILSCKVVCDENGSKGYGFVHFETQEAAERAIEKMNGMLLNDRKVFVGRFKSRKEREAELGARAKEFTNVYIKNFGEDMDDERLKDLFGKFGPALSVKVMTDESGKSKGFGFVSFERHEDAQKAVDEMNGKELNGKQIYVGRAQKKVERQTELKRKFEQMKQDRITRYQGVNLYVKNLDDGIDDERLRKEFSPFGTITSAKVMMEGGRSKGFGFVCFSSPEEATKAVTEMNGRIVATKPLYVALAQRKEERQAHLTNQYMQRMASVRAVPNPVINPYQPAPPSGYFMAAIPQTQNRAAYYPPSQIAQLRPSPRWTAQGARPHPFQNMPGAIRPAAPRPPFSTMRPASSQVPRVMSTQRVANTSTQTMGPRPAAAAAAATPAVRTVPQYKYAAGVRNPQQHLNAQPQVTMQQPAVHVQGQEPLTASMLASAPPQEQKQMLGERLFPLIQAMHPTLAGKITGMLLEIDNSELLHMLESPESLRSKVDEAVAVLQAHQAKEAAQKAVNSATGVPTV
# eIF4H FP inh: inhibitors of RNA binding by human eIF4H. Q15056. eIF4H fluorescence polarization binding assay. inhibition, % at 35 µM. 290,000 tested, 0.94% active. AID 2012;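 further: calls also rest on retests at 20 µM and on dose response follow-up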
# TCR CD3 inh: human TCR-CD3 binding inhibition; TAMRA-labeled TCR probe fluorescence, biochemical; inhibition, % at 9.4 µM; 360,000 tested, 0.37% active; AID 651800; in the data active means inhibition above about 19%;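 further: recombinant mutant TCR 2C K166C tagged with TAMRA read by polarization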
# RBBP9 inhibitor: blocks human serine hydrolase RBBP9; O75884; recombinant RBBP9, FP-Rh probe fluorescence polarization; inhibition, % at 7.94 µM; 220,000 tested, 0.2% active; AID 1515;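 active means inhibition above the campaign mean of all tested compounds plus 3 SD, cut at about 14% in these data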
#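 Test system: recombinant human RBBP9; Timing: 30 min then 45 min, 25 °C; Detection: fluorescence polarization; Control set: RBBP9 with DMSO as uninhibited control, no-protein wells as full inhibition; Compound dosing: one concentration, 7.94 µM nominal, 0.794% DMSO; Probe or stimulus: FP-Rh activity-based probe, 375 nM before mixing.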
# MLLE-PAM2 inh: blocks PAM2 peptide binding to the PABP1 MLLE domain; GST-MLLE / FITC-PAM2 fluorescence polarization; P11940; 360,000 tested, 0.36% active; inhibition, % at 20 µM; in the data active means inhibition above about 35%, passing the limit was not always enough
# Numbers stand for hits; - = inactive; ? = inconclusive; . = not tested or not shown; + = active, no number. Compounds with a hit are over-represented: about 1.6% of the library has one in this group of screens. Unless noted, how the calls were made is not given here.
SMILES,PABP polyA inh,eIF4H FP inh,TCR CD3 inh,RBBP9 inhibitor,MLLE-PAM2 inh
O=C1NC(=O)N2CCSC2(Cc2ccccc2)N1 (stereo not given),.,.,-,.,41
COc1c(S(=O)(=O)NCCCN2CCOCC2)ccc(Cl)c1Cl,-,-,-,-,45
Nc1ccc(C(=O)N/N=C/c2cn(Cc3ccc(F)cc3)c3ccccc23)cc1,-,-,-,.,-
O=C(N/N=C/c1ccncc1)c1cccc(S(=O)(=O)Nc2ccc(Cl)cc2)c1,-,70,-,-,-
COC(=O)C1=C(C)N(C)C(=NCc2ccc(C(F)(F)F)cc2)NC1c1ccc(Cl)cc1 (stereo not given),.,.,-,.,.
O=C(O)C1Nc2c(Cl)cc(Cl)c(Cl)c2C2C=CCC12 (stereo not given),.,.,-,.,-
O=C(N[C@H](C(=O)N1CCC[C@H]1C(=O)NC1CCCC1)C1CCCCC1)C1CC1,.,.,-,.,.
N=C1S/C(=C\c2ccc(-c3ccccc3C(=O)O)o2)C(=O)N1c1ccc2c(c1)OCO2,+,87,-,-,-
COc1ccccc1-n1c(N)c(C(N)=O)sc1=S,-,-,-,-,41.4
N=c1n(CCN2CCCC2)c2ccccc2n1CC(O)c1ccco1 (stereo not given),-,-,-,-,44.0
C[C@@H]1CNCCN1c1ccc(N2CCN(Cc3ccccc3)[C@@H](C)C2)c(C#N)c1,.,.,-,.,.
Cn1c(SCn2nnc3ccccc3c2=O)nc2ccccc2c1=O,-,-,.,-,.
O=C(CSc1n[nH]c(=O)[nH]c1=O)N/N=C/c1ccccc1O,-,-,-,-,-
COC(=O)c1cc2c(c3c4cc(F)ccc4n(S(=O)(=O)c4ccc(C)cc4)c13)C(=O)N(Cc1ccc(C(F)(F)F)cc1)C2,.,.,-,.,.
COc1ccc(NC(=O)CSc2nnc(-c3ccco3)c(-c3ccco3)n2)cc1OC,-,64.1,-,.,-
COc1ccc(CCN2CC(=O)N3CCc4ccc(N5CCOCC5)cc4C3CC2=O)cc1OC (stereo not given),.,.,-,.,.
CCC(=O)c1ccc2c(c1)N(CCCN(C)C)c1ccccc1S2,.,.,-,.,-
Nc1nc2c(ncn2[C@@H]2O[C@H](C(=O)NCC(F)(F)F)[C@@H](O)[C@H]2O)c(=O)[nH]1,.,.,-,.,.
COC(=O)[C@]12C[C@H](CC(=O)N3CCOCC3)C(=O)N(Cc3ccc4c(c3)OCO4)C1=C[C@H](C(C)(C)C)O[C@@H]2C,.,.,-,.,.
CN(C)S(=O)(=O)c1ccc(N2CCCC2)c(C(=O)Nc2nc3ccc(F)cc3s2)c1,+,+,-,-,-
CC(C)n1nc(C(=O)Oc2cccc(Cl)c2Cl)c2ccccc2c1=O,+,3.7,-,-,-
CCOC(=O)C1CCCN(C(=O)c2ccc(-c3ccc([N+](=O)[O-])cc3)o2)C1 (stereo not given),.,.,-,.,40.8
COc1ccc(-n2ccnc(SCC(=O)NC3CCCC3)c2=O)cc1,-,-,-,.,41.5
CCC(C)Cn1c(C(C)C)nc2ccccc21 (stereo not given),-,-,-,-,-
COc1cc(OC)cc(C(=O)OCC(=O)Nc2nnc(-c3ccccc3)o2)c1,.,.,-,.,-
SMILES,PABP polyA inh,eIF4H FP inh,TCR CD3 inh,RBBP9 inhibitor,MLLE-PAM2 inh
N#C/C(=N/Nc1ccc(OC(F)(F)F)cc1)C(N)=S,-,-,-,-,41
Cc1ccc(-c2nc(N)sc2CC(=O)OCC(=O)NCCC(C)C)cc1,-,118.9,-,-,-
c1ccc(CN2CCC(=NNc3nc4ccccc4[nH]3)CC2)cc1,-,-,-,-,-
O=C(O)C1Nc2c(O)cccc2C2C=CCC12 (stereo not given),-,99.3,71.9,-,-
COc1ccc(/C=C/C(=O)Nc2cc(S(=O)(=O)N3CCOCC3)ccc2N2CCCC2)cc1OC,-,-,-,-,-
O=S1(=O)N[C@@H](Cc2ccccc2)COc2cc(NCCCN3CCOCC3)ccc21,.,.,-,.,.
CC(C)(C)C1CCC(=NNc2nc3ccccc3[nH]2)CC1 (stereo not given),+,-,-,-,-
N#Cc1c(SCC(=O)Nc2ccc(Cl)cc2Cl)sc2c(O)cc(=O)[nH]c12,-,-,-,.,-
Cc1ccccc1C(=O)Nc1sc(C)c(C)c1C(=O)c1ccccc1,-,-,-,-,-
CCOc1ccc(N2CSC3=C(C#N)C(c4ccco4)CC(=O)N3C2)cc1 (stereo not given),+,92.4,-,-,-
S=C(NC1CCCCC1)N1CCn2cccc2C1c1ccncc1 (stereo not given),+,70.5,-,-,-
CN1C(=O)[C@@]2(O[C@H]3c4ccccc4C=CN3C3=C2C(=O)CCC3)c2ccccc21,.,.,-,.,.
NC(Cc1ccc(O)cc1)C(=O)NN=Cc1ccccc1Cl (stereo not given),.,.,-,.,.
O=C(O)CSc1cc(C(=O)c2ccccc2O)cn2c(=O)c3c(-c4ccccc4)csc3nc12,+,-,-,-,-
CC(C)C1(C2CCCC2)NC(=O)NC1=O (stereo not given),.,.,-,.,-
N#C[C@H]1[C@H](c2ccccc2)[C@](C#N)(C(=O)c2ccccc2)[C@@H]2C=Cc3ccccc3N21,-,-,.,-,.
O=C(CN1C(=O)S/C(=C\c2ccc(Cl)cc2)C1=O)NNC(=O)c1ccccc1O,-,-,33,-,-
O=C(CSCC(=O)N1CCCCC1)Nc1nc(-c2ccccc2)c(-c2ccccc2)s1,+,80.2,-,-,-
CCc1ccc(NC(=S)N2CCNC(=O)C2CC(=O)OC)cc1 (stereo not given),+,-,-,-,-
Cc1cc2cc(CNC(=O)c3ccc(S(=O)(=O)N4CCCCC4)cc3)ccc2n1C,-,-,85,-,49
Cc1nc(NC(=S)NC(=O)c2ccccc2)sc1C(=O)N(C)C,-,-,-,-,42
COc1ccc(-c2nn(-c3ccccc3)cc2/C=N/NC(=O)c2ccc3c(c2)OCO3)cc1,-,-,.,-,.
O=C1/C(=C\c2ccc(O)cc2)SC(=S)N1c1cccnc1,-,-,-,-,-
OC(c1ccccc1)(c1ccccc1)C1CCN(CCCOc2ccncc2)CC1,.,.,-,.,.
CC(C)CSC1=NSC2=NC(=O)/C(=C\c3cccs3)C(=N)N12,-,51,-,-,-
SMILES,PABP polyA inh,eIF4H FP inh,TCR CD3 inh,RBBP9 inhibitor,MLLE-PAM2 inh
CC(=O)C1=C(C)NC(SCC(=O)c2ccc(Cl)c(Cl)c2)=C(C#N)C1c1ccco1 (stereo not given),+,71.0,-,-,-
CCCCCCCCN1C(=O)[C@@H](CC(=O)NCc2cccc(C(F)(F)F)c2)C[C@@]2(C(=O)OC)C1=C[C@H](C(C)(C)C)O[C@@H]2C,.,.,-,.,.
COc1ccc2[nH]c3c4c(ccc3c2c1)C(=O)C=CC4=O,-,-,-,83.7,-
C=C(C)CCOC(=O)C(CC(=O)O)NCc1ccco1 (stereo not given),+,?,-,-,-
Oc1cc(NCCc2cccnc2)cc2cccnc12,.,.,-,.,50
O=C(CC1CCCC1)N[C@H](C(=O)N1CCC[C@H]1C(=O)NCCc1ccccc1Cl)c1ccccc1,.,.,-,.,.
O=C(N[C@H](Cc1ccccc1)C(=O)N1CCN(Cc2ccccn2)CC1)[C@H]1O[C@@H](n2ccc(=O)[nH]c2=O)[C@H](O)[C@@H]1O,.,.,-,.,.
COc1cc2c3c(c1)/C(=C1/SC(NC(C)=O)=NC1=O)C(=O)N3C(C)(C)C=C2C,-,-,-,-,36.9
O=C(O)CCC(=O)Nc1sc2c(c1C(=O)Nc1ccccc1)CCCCC2,-,-,-,-,-
